Columns and labels:
[1] = Selectivity ratio of Ki values for cathepsin B inhibition by those for calpain I inhibition
[2] = biological target: T1, Calpain-1 catalytic subunit (Sus scrofa, UniProt P35750); experiment: The compound was evaluated for inhibition of Calpain 1 from porcine erythrocytes; format: cell-based
T1 sequence (P35750 whole entry): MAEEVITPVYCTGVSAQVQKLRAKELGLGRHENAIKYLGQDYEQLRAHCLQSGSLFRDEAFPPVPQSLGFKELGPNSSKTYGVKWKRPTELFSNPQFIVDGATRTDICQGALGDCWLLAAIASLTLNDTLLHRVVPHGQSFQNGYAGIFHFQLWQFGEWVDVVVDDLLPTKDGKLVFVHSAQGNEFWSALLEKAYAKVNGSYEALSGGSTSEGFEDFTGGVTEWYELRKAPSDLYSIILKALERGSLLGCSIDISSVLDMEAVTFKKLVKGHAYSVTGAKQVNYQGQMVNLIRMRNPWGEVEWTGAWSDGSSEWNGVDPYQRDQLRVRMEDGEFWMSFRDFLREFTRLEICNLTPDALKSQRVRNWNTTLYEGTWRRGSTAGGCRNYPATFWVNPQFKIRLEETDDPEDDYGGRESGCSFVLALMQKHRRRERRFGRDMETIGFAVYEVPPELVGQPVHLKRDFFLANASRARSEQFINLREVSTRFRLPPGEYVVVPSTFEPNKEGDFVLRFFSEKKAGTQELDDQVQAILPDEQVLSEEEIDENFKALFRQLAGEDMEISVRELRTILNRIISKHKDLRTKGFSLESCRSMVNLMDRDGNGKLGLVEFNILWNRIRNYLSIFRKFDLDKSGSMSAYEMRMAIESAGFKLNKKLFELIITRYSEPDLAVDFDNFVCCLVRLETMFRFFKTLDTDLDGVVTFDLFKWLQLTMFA
How it was run: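 Substrate was Suc-Leu-Tyr-AMC at two concentrations, inhibitor varied, and 5 mM CaCl2 started the reaction. Fluorescence increase (ex 370, em 440 nm) was read at ambient temperature. Ki came from Dixon plots of triplicate means.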

Cathepsin B = Cathepsin B (Homo sapiens, UniProt P07858); experiment: The compound was evaluated for inhibition of cathepsin B from human liver
How it was run: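 Cathepsin B from human liver, assayed in 20 mM NaOAc pH 5.2, 0.5 mM DTT, 2% DMSO. Ki was obtained from Dixon plots (1/v versus inhibitor concentration, intersecting lines) using the average of triplicate assays.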

| Selectivity ratio [1] | Ki [2] | Ki (Cathepsin B) | Structure (SMILES) |
| --- | --- | --- | --- |
| 0.5 | 11.1 µM | 5.05 µM | CC(C)[C@H]1C[C@@]1(NC(=O)OCc1ccccc1)C(=O)N[C@@H](Cc1ccccc1)C(=O)C(=O)NCCc1ccccc1 |
| 9 | 0.75 µM | 6.78 µM | CC(C)[C@@H]1C[C@@]1(NC(=O)OCc1ccccc1)C(=O)N[C@@H](Cc1ccccc1)C(=O)C(=O)NCCc1ccccc1 |
| 0.2 | 6.15 µM | 1.26 µM | CC(C)[C@H]1C[C@]1(NC(=O)OCc1ccccc1)C(=O)N[C@@H](Cc1ccccc1)C(=O)C(=O)NCCc1ccccc1 |

Continued, compound first:

| Structure (SMILES) | Selectivity ratio [1] | Ki [2] | Ki (Cathepsin B) |
| --- | --- | --- | --- |
| CC(C)C[C@H](NC(=O)OCc1ccccc1)C(=O)N[C@@H](Cc1ccccc1)C(=O)C(=O)NCCc1ccccc1 | 4 | 0.07 µM | 0.3 µM |
| CC(C)[C@@H]1C[C@]1(NC(=O)OCc1ccccc1)C(=O)N[C@@H](Cc1ccccc1)C(=O)C(=O)NCCc1ccccc1 | 0.1 | 40 µM | 4.56 µM |

From ChEMBL document CHEMBL1133486, “Synthesis and calpain inhibitory activity of alpha-ketoamides with 2,3-methanoleucine stereoisomers at the P2 position” (Bioorg Med Chem Lett, 2000)
